Consider four compounds from ChEMBL document CHEMBL3593174, “Amantelides A and B, Polyhydroxylated Macrolides with Differential Broad-Spectrum Cytotoxicity from a Guamanian Marine Cyanobacterium” (J Nat Prod, 2015).

In brackets after ≈: the same amount, converted by molar mass.

Experiment [1] concerns HT-29. The experiment in a line: Cytotoxicity against human HT-29 cells after 48 hrs by MTT assay. The format is functional, cell-based. The conditions noted are these: HT-29, 48 h. The method, boiled down:
(§1)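 HeLa (3000) or HT29 (12 500 cells/well) grown in DMEM with 10% FBS, 5% CO2, 37 °C; treated with graded concentrations 24 h after seeding, DMSO solvent control, then incubated 48 h before MTT viability read-out; IC50 fitted from duplicate experiments.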

Experiment [2] concerns HeLa. In words: Cytotoxicity against human HeLa cells after 48 hrs by MTT assay. The format is functional, cell-based. An outline of the steps:
as §1

Experiment [3] relates to Staphylococcus aureus. In words: Antimicrobial activity against Staphylococcus aureus ATCC 6538 after 24 hrs by broth microdilution method. The format is functional. As to conditions: ATCC 6538, 24 h. An outline of the steps: (§2)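 Broth microdilution in Mueller–Hinton broth; colony grown 6–8 h at 37 °C, adjusted to 0.5 McFarland then diluted 100-fold as inoculum. Treated 24 h at 37 °C, 150 rpm; 0.02% v/v resazurin added, fluorescence read at ex 530/em 590 nm. Oxacillin (S. aureus) or nalidixic acid (P. aeruginosa) positive controls, MHB-only sterility control; % inhibition relative to solvent control.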

Experiment [4] concerns Pseudomonas aeruginosa. The experiment in a line: Antimicrobial activity against Pseudomonas aeruginosa ATCC 27853 after 24 hrs by broth microdilution method. As to conditions: ATCC 27853, 24 h. The format is functional. The method, boiled down:
as §2

In experiment [5] the test system is Fusarium sp. The experiment in a line: Antifungal activity against Fusarium sp. assessed as growth inhibition at 62.5 ug/ml. The format is functional. The conditions noted are these: read-out: GI. The method, boiled down:
(§3)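 Fungus (Lindra thalassiae, Dendryphiella salina or Fusarium sp.) exposed to sample dissolved in MeOH, serially diluted, added to molten YPM P/S agar; MeOH-only solvent controls plus media-only wells; triplicate wells; 1 mm2 plug of culture transferred per well, 26 °C. Scored when media controls fully covered by hyphae: hyphae-containing squares counted through window screen; % inhibition versus solvent control.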

Experiment [6] is described as follows: Antifungal activity against Dendryphiella salina assessed as growth inhibition at 6.25 ug/ml. The format is functional. The conditions noted are these: Paradendryphiella salina. The method, boiled down:
as §3

In experiment [7] the test system is Fusarium sp. The experiment in a line: Antifungal activity against Fusarium sp. assessed as growth inhibition at 6.25 ug/ml. The format is functional. As to conditions: read-out: GI. The method, boiled down:
as §3

The subject of experiment [8] is Lindra thalassiae. In words: Antifungal activity against Lindra thalassiae assessed as growth inhibition at 6.25 ug/ml. The format is functional. The conditions noted are these: Lindriella thalassiae; read-out: GI. The method, boiled down:
as §3

The test system of experiment [9] is Lindra thalassiae. The experiment in a line: Antifungal activity against Lindra thalassiae assessed as growth inhibition at 62.5 ug/ml. The format is functional. The conditions noted are these: Lindriella thalassiae; read-out: GI. The method, boiled down:
as §3

Experiment [10] is described as follows: Antifungal activity against Dendryphiella salina assessed as growth inhibition at 62.5 ug/ml. The format is functional. As to conditions: Paradendryphiella salina. An outline of the steps:
as §3

In experiment [11] the test system is HT-29. In words: Cytotoxicity against human HT-29 cells after 1 to 48 hrs by MTT assay. The format is functional, cell-based. An outline of the steps: (§4)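 HeLa and HT29 cultured in DMEM with 10% FBS at 37 °C, 5% CO2, exposed to graded concentrations for 1, 3, 6, 12, 24 or 48 h; MTT viability read-out, IC50 at each time point.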
The test system of experiment [12] is HeLa. The experiment in a line: Cytotoxicity against human HeLa cells after 1 to 48 hrs by MTT assay. The format is functional, cell-based. An outline of the steps:
as §4

Experiment [13] concerns Fusarium sp. In words: Antifungal activity against Fusarium sp. assessed as growth inhibition at 625 ug/ml. The conditions noted are these: read-out: GI. The format is functional. An outline of the steps: as §3
A short description of experiment [14]: Antifungal activity against Dendryphiella salina assessed as growth inhibition at 625 ug/ml. The format is functional. The conditions noted are these: Paradendryphiella salina. An outline of the steps: as §3
Experiment [15] has as its system Lindra thalassiae. The experiment in a line: Antifungal activity against Lindra thalassiae assessed as growth inhibition at 625 ug/ml. The format is functional. As to conditions: Lindriella thalassiae; read-out: GI. The method, boiled down: as §3

For `CC(=O)OC1CCCC(O)CCCC(O)CCCC(O)CCCC(O)CCCC(O)CCC[C@@H](O)C[C@@H](O)CCC/C(C)=C\C(=O)OC(C(C)(C)C)CC(O)CCC1` (some centres undefined), the IC50 in experiment [1] was found to be 12 µM; in [2], 9.9 µM.

On to `C[C@@H]1[C@H](O)[C@@H](C)/C=C/C=C/C=C/C=C/C=C/C=C/C=C/[C@H](O[C@@H]2O[C@H](C)[C@@H](O)[C@H](N)[C@@H]2O)C[C@@H]2O[C@](O)(C[C@@H](O)C[C@@H](O)[C@H](O)CC[C@@H](O)C[C@@H](O)CC(=O)O[C@H]1C)C[C@H](O)[C@H]2C(=O)O` [AMPHOTERICIN B], for which the minimal inhibitory concentration (MIC) in experiment [3] and in experiment [4] was more than 100 µM each time. In addition, the inhibition of growth at 62.5 µg/mL in experiment [5] stood at 6%; in experiment [9], 21%. In addition, the IC50 in experiment [1] and in experiment [2] was 10 µM each time. Further, the growth inhibition (GI) in experiment [6] and in experiment [10] was 100% in each case. Besides, the inhibition of growth at 6.25 µg/mL amounted to 12% in [7] and 0% in [8].

With `CC(=O)OC1CCCC(OC(C)=O)CCCC(OC(C)=O)CCCC(OC(C)=O)CCC[C@@H](OC(C)=O)C[C@@H](OC(C)=O)CCC/C(C)=C\C(=O)OC(C(C)(C)C)CC(OC(C)=O)CCCC(OC(C)=O)CCCC(OC(C)=O)CCC1` (some centres undefined), the results for the IC50 in [1] and in [2] were 58 µM and 18 µM, respectively.

`C/C1=C/C(=O)OC(C(C)(C)C)CC(O)CCCC(O)CCCC(O)CCCC(O)CCCC(O)CCCC(O)CCCC(O)CCC[C@@H](O)C[C@@H](O)CCC1` (some centres undefined): the MIC in [3] and in experiment [4] was 32 µM (≈ 25.3 µg/mL) each time. The IC50 in experiment [11], in experiment [12], in experiment [1] and in experiment [2] was 0.87 µM each time. Also, the inhibition of growth at 62.5 µg/mL in experiment [5] and in experiment [9] was 100% throughout. The inhibition of growth at 625 µg/mL in experiment [13] and in experiment [15] was 100% in each case. The growth inhibition (GI) in experiment [6] came out at 0%; in [14] it was 100%; in experiment [10], 60%. Besides, the inhibition of growth at 6.25 µg/mL in [7] worked out at 35%; in experiment [8], 40%.
